# Most compounds without a hit are left out; they make up all but 1.6% or so of the library.
# UCH37 DUB inh: blocks the human deubiquitinase UCH37 | purified proteasome/UCH37, Ub-AMC cleavage fluorescence | inhibition, % (test concentration not listed) | hit rate 0.33% among 330,000 | AID 588478;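 active = mean inhibition over replicate wells above about 20%, limit read from the data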;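 also: 0% = compound-free wells with enzyme and 100% = wells lacking proteasome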
#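 Material: Human UCH37 enzyme supplied as purified proteasome complex | Schedule: 30 min compound-proteasome preincubation then 25 min substrate reaction, room temperature | Detection: AMC fluorescence from Ub-AMC cleavage, excitation 355 nm, emission 460 nm | Benchmarks: Wells without proteasome as full block, compound-free enzyme plus substrate as uninhibited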
# Fh CTSL1 inh: counter-screen for PFM18AAP inhibitors: inhibitors of F. hepatica cathepsin L1 | recombinant F. hepatica cathepsin L1, Z-Leu-Arg-MCA fluorescence | inhibition, % at 5.96 µM | hit rate 0.49% among 300,000;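 active = inhibition above the mean of all tested compounds plus 3 SD, set per screening campaign, cut at about 17% in these data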;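 also: 0% = plate median of test compound wells and 100% = 1 µM Z-Phe-Ala-diazomethylketone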
# GSTO1 counter: blocks human GSTO1 in RBBP9 counter-screen | P78417 | recombinant GSTO1, activity-based probe fluorescence polarization | inhibition, % at 5.96 µM | hit rate 1.1% among 300,000;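 active = inhibition above the campaign mean inhibition plus 3 SD, cut at about 35% in these data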;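 also: 0% = GSTO1-1 with DMSO and 100% = wells lacking GSTO1-1 enzyme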
# HKDC1 inhibitor: blocks human hexokinase HKDC1 activity. hit rate 0.16% among 340,000. inhibition, % at 20 µM. recombinant HKDC1, G6PDH/diaphorase resazurin coupled fluorescence. Q2TB90;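 active = inhibition above about 35% when tested at 20 µM, limit read from the data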;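 also: plate controls were DMSO wells with enzyme for no effect and DMSO wells lacking enzyme for full effect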
# Target sequence (Q2TB90 whole entry, looked up): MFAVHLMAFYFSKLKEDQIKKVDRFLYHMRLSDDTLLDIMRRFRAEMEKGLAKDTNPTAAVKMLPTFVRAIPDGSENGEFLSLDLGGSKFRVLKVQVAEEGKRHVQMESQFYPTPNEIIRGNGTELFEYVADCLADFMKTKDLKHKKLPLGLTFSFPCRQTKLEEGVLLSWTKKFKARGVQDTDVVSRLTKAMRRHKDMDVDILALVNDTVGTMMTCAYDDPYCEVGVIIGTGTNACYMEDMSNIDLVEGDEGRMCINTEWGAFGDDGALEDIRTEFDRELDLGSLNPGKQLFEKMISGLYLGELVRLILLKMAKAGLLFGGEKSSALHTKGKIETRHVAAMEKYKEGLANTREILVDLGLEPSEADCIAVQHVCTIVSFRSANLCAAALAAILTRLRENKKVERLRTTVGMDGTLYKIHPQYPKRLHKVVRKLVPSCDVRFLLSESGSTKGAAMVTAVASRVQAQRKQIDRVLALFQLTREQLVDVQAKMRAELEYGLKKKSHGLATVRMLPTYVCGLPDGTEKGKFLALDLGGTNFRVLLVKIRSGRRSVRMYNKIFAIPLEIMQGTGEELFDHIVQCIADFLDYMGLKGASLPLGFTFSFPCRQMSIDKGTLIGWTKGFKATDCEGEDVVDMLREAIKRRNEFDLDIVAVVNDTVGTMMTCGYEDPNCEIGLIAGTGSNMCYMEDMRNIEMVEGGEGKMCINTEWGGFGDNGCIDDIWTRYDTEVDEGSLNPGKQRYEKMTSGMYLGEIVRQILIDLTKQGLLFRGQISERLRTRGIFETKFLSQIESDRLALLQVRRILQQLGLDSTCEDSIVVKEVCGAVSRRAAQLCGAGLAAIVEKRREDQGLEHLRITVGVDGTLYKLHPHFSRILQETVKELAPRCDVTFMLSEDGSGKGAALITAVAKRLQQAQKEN
#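 Test system: Recombinant HKDC1 (HK5) hexokinase enzyme, produced in-house | Input: HKDC1 at 5 µg/mL | Buffer or medium: Tris pH 8.0 buffer with MgCl2, Tween-20, BSA, BME | Schedule: 90 min reaction incubation at room temperature, dark | Technique: Resazurin-to-resorufin fluorescence via G6PDH and diaphorase coupling, 525/613 nm | Controls: DMSO wells with and without enzyme mix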
# PAD4 FP inh: PAD4 (human) enzyme inhibition; Q9UM07; recombinant PAD4, RCA probe fluorescence polarization; inhibition, % at 6.36 µM; hit rate 0.41% among 330,000; AID 485272;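 active = percent inhibition above a cutoff equal to the mean of all tested compounds plus 3 SD, cut at about 15% in these data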;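 also: 0% = PAD4 with RCA probe and DMSO and 100% = probe without PAD4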
# TDP2 inh: blocks human TDP2 phosphodiesterase activity | O95551 | recombinant TDP2, T5PNP hydrolysis, p-nitrophenol absorbance 415 nm | inhibition, % at 12.8 µM | hit rate 0.34% among 370,000 | AID 720702;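 active = inhibition above the mean of all tested compounds plus 3 SD, set per campaign, cut at about 25% in these data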;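 also: 0% = DMSO with enzyme and 100% = buffer with substrate but no TDP2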
#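 System: recombinant human TDP2 / Amount: 120 nM TDP2 per well / Also added: 5 mM T5PNP chromogenic substrate / Doses: 12.8 µM single point, 1% DMSO / Incubation: 2 h at 37 °C / Detection: p-Nitrophenol epi absorbance / Evaluation: % inhibition relative to enzyme-containing and enzyme-free wells / Repeats: singlicate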
# UCH37 reconfirm: reconfirmed inhibitor of human deubiquitinase UCH37; shares compounds with UCH37 DUB inh; Proteasome-bound UCH37, Ub-AMC cleavage fluorescence; inhibition, % at 20 µM; hit rate 27% among 480;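 active = average inhibition over replicates above about 50%, so the earlier screening hit is confirmed, limit read from the data; inactive = the rest, counted as false positives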;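 also: based on cleavage rate fitted by regression over a 30 min kinetic read; 0% = proteasome plus Ub-AMC and 100% = Ub-AMC without proteasome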
# TDP2 inh conf: human TDP2 inhibition, confirmation. AID 743263. shares compounds with TDP2 inh. recombinant human TDP2, absorbance read-out. inhibition, % at 12.8 µM. hit rate 22% among 1,100; in the data active = inhibition above about 25%;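 also: 0% = vehicle with enzyme and 100% = no enzyme buffer only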
# An asterisk follows results filed as active; x = not tested or not shown.
SMILES,UCH37 DUB inh,Fh CTSL1 inh,GSTO1 counter,HKDC1 inhibitor,PAD4 FP inh,TDP2 inh,TDP2 inh conf,others
CCCCn1cnc2c(c(-c3ccccc3)c(-c3ccccc3)n2Cc2ccco2)c1=N,1.7,0.7,-4.9,4.6,-0.4,-16.6,x,
C(=N\Nc1nncn1/N=C/c1ccco1)/c1ccco1,x,0.4,-7.0,-3.6,-6.3,55.1*,0.5,
COc1cc(C2C(C#N)=C(N)Oc3n[nH]c(-c4cccs4)c32)cc(OC)c1O (centres undefined),1.8,-3.0,35.5*,2.6,9.9,37.1*,8.4,
Fc1ccc(C2=Nc3cccc4cccc(c34)N2)cc1,5.8,1.7,9.8,7.2,-3.6,10.2,x,
Cc1cc(C)nc(N=C(NC(=O)c2ccccc2)Nc2ccccc2)n1,-0.6,x,x,x,x,x,x,
Cc1ccc(-n2nc(C)c3c2OC(N)=C(C#N)C3c2ccccc2F)cc1 (centres undefined),1.8,-2.3,17.5,1.1,6.0,25.9*,-2.5,
COc1ccc(OCC(=O)NS(=O)(=O)c2ccccc2)cc1,0.2,4.7,4.9,-6.6,-0.3,29.2*,5.7,
O=C(C[n+]1ccc(C(=O)NN=Cc2ccc(Cl)cc2Cl)cc1)c1ccccc1,10.1,x,x,x,x,x,x,
Cc1cnc(C2OCCO2)c2cccc(N)c12,x,x,x,x,x,30.2*,43.8*,
O=C(NC(=S)Nc1ccccc1N1CCCC1)c1ccco1,x,21.4*,27.9,1.7,1.0,38.1*,29.4*,
COc1ccc(C=Nn2c(=O)[nH]c3c([nH]c4ccc(F)cc43)c2=O)cc1CN1CCCCC1,-2.6,x,x,x,x,x,x,
CCCc1nc2c(=O)n(C)c(=O)nc-2n(C)n1,99.9*,x,x,3.3,x,95.2*,87.3*,UCH37 reconfirm=100.3*
COc1cc(C2C(C#N)=C(N)Oc3n[nH]c(-c4ccncc4)c32)cc(OC)c1OC (centres undefined),7.1,1.6,6.8,0.7,11.5,16.3,x,
CCc1ccc(NC(=S)Nc2cccc3cnccc23)cc1,-0.2,-0.4,10.9,21.4,-7.6,37.9*,6.3,
O=C1C(NS(=O)(=O)c2cccs2)=C(N2CCN(Cc3ccccc3)CC2)C(=O)c2ccccc21,4.6,-5.8,29.0,7.2,-14.9,39.6*,9.3,
O=C(/C=C/c1ccc(F)cc1)NC(=S)NNC(=O)c1cnccn1,7.5,2.2,4.3,-30.7,2.2,-19.7,x,
O=C(Nc1ccc(S(=O)(=O)N2CCCCC2)cc1)C1CC(=O)N(c2ccc(Cl)cc2)C1 (centres undefined),0.1,-0.6,-7.5,4.1,-1.6,24.8*,-5.6,
Oc1cncc(Cc2ccccc2)c1,5.1,7.5,5.4,2.5,-0.8,24.9*,-13.1,
Cc1ccc(S(=O)(=O)/N=C2/NC(=O)/C(=C/c3ccccc3)S2)cc1,8.8,4.4,-41.7,0.9,-3.8,28.6*,10.8,
C=C(C)C1CC=C(C)C(=NNC(=O)c2ccccc2[N+](=O)[O-])C1 (centres undefined),0.9,x,x,x,x,x,x,
COc1ccccc1NS(=O)(=O)c1cccc(C(=O)NN=C2CC(=O)CC(C)(C)C2)c1,5.6,x,x,x,x,x,x,
COc1cc(Cc2nccc3cc(OC)c(OC)cc23)c(S(=O)(=O)O)cc1OC,1.4,-4.6,6.4,-3.3,-13.2,40.5*,3.6,
CCOc1ccc(-c2[nH]nc3c2C(c2ccc4c(c2)OCO4)C(C#N)=C(N)O3)cc1OC (centres undefined),x,-0.7,23.6,-1.3,-0.5,27.2*,4.9,
NS(=O)(=O)c1ccc2nc(NC(=O)c3ccc4ncsc4c3)sc2c1,x,3.8,-1.7,3.0,13.9,x,x,
COc1ccc(O)c(C=NN2CCOCC2)c1,3.3,x,x,x,x,x,x,
SMILES,UCH37 DUB inh,Fh CTSL1 inh,GSTO1 counter,HKDC1 inhibitor,PAD4 FP inh,TDP2 inh,TDP2 inh conf,others
CCN1CCN(CC(O)COC(c2ccccc2)c2ccccc2C)CC1 (centres undefined),1.5,-2.8,2.5,-2.0,-6.2,27.5*,18.6,
CCOc1ccc(NC(=O)CN(C)C(=O)c2ccccc2OCc2c(C)noc2C)cc1OCC,-1.7,1.4,3.0,0.6,-2.3,25.6*,9.7,
CN(C)N=Cc1c(O)ccc2ccccc12,4.7,x,x,x,x,x,x,
COc1cc(C=NNc2ccc(C)cc2)cc(Br)c1O,2.3,x,x,x,x,x,x,
O=C(N/N=C/c1c(F)cccc1Cl)C1CC1,x,-1.7,-8.3,-4.1,2.3,63.2*,-0.6,
Brc1cccc(OCCCNC2CCCC2)c1,4.7,1.6,-4.6,-2.5,-5.5,26.1*,-6.5,
COc1ccc(C=NNC(=O)CN(C2=NS(=O)(=O)c3ccccc32)c2ccccc2)cc1,4.1,x,x,x,x,x,x,
CCn1cc(C=NNC(=O)c2ccc3c(c2)c(C)c(C)n3Cc2ccccc2)c(C)n1,-2.5,x,x,x,x,x,x,
O=[N+]([O-])c1ccc(NN=C/C=C/c2ccco2)cc1,6.8,x,x,x,x,x,x,
COc1cc(NCCCC(C)N)c2ncccc2c1 (centres undefined),-1.4,x,x,18.5,x,64.2*,26.9*,
COc1cc(-c2[nH]nc3c2C(c2ccco2)C(C#N)=C(N)O3)cc(OC)c1OC (centres undefined),0.1,3.6,21.3,-5.5,-3.4,42.5*,8.8,
CCCc1nc2sc3c(=O)[nH]cnc3c2c2c1CCCC2,-11.4,-2.1,-4.2,x,-0.5,-9.8,x,
Cc1nn(-c2ccccc2)c2c1C(c1c(C)[nH]c(C#N)c1C)C(C#N)=C(N)O2 (centres undefined),1.2,-9.6,22.7,5.1,4.1,35.3*,-1.7,
Cc1[nH][nH]c(=O)c1C(c1c(C)[nH][nH]c1=O)c1cn(C)c2ccccc12,89.6*,x,x,-9.2,x,48.7*,20.7,UCH37 reconfirm=56.7*
Cc1cc(NC(=O)CSc2nccn2C)n(-c2ccccc2)n1,5.3,4.8,-12.3,-2.0,-0.1,25.9*,1.5,
CC(=O)NC(Cc1ccc(F)cc1)C(=O)NC1CCN(C(=O)Nc2ccc(F)cc2)CC1 (centres undefined),8.4,-0.2,8.3,-30.2,-0.5,25.2*,2.1,
CCOc1cccc(-c2cc(C(=O)NN=Cc3ccc(OC)c(CN4CCOCC4)c3)c3ccccc3n2)c1,-3.4,x,x,x,x,x,x,
CN(C)c1ccc2cc(S(=O)(=O)O)cc(O)c2c1,-256.6,x,x,23.6,x,54.6*,13.3,
CC(=O)Nc1nc2cc([N+](=O)[O-])ccc2s1,1.6,x,x,-4.4,-0.2,34.9*,4.2,
COc1ccc2oc(=NO)c(C(=O)Nc3ccccc3OC)cc2c1,3.7,x,x,x,x,x,x,
Cc1[nH][nH]c(=O)c1C(c1ccc(-c2ccc(C(=O)O)cc2)o1)c1c(C)[nH][nH]c1=O,23.0*,x,x,-3.5,x,59.7*,31.8*,
Cc1ccccc1C(=O)ON=C(c1ccccc1)c1ccccn1,5.3,x,x,x,x,x,x,
